# Screens (PubChem)
# Sampled rows, rich in hits. Any-hit rate of the full collection: about 4.1%.
# FLuc inh counter: Photinus pyralis luciferase inhibition counter-screen | P08659 | ATPLite firefly luciferase biochemical luminescence, 10 min | inhibition, % at 10 µM | 1.5% of 200,000 active | AID 1006;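 active = inhibition above about 50% when tested at 10 µM, limit read from the data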
# Target sequence (P08659 whole entry, looked up): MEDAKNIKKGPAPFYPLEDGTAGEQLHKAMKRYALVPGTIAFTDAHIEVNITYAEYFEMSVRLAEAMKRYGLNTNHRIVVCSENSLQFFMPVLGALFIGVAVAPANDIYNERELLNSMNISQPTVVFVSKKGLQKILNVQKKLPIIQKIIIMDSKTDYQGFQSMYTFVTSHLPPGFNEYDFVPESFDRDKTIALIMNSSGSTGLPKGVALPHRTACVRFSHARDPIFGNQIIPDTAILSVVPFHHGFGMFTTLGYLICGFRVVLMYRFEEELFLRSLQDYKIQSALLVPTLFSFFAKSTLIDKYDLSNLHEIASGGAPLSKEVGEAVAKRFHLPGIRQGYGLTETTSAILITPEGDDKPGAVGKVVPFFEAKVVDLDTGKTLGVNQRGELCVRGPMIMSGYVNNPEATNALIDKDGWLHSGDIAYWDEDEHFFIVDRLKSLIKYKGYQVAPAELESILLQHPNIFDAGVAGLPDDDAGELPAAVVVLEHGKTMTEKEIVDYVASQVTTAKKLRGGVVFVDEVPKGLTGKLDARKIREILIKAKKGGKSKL
# APP 5'UTR act: activates APP 5'UTR luciferase reporter; SH-SY5Y APP 5'UTR luciferase reporter, luminescence; zero percent = DMSO vehicle wells; activation, % at 2 µM; 1% of 190,000 active;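 active = activation above a set limit, based on mean plus 3 SD of controls, cut at about 140% in these data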
# NF-kB neuron act: raises NF-kB expression in human neuronal cells | NF-kB reporter expression; stronger effect = higher value | fold change at 12.5 µM | 1.6% of 190,000 active | AID 1239; in the data active = fold change above about 3.3
# STAT1 act: activators of IFN-gamma induced STAT1 signaling. activation (% of control), % at 5.5 µM. NIH 3T3 STAT1-luciferase reporter, luminescence; 100% = IFN-gamma alone, no compound. 2.6% of 200,000 active;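 active = activation above the screen-wide mean activation plus 3 SD, cut at about 130% in these data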;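 note: raw ratio to IFN-gamma control signal so 100% means no change and 0% no light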
# FLuc act counter: firefly luciferase counter-screen for stimulation assays | ATPlite luciferase biochemical, luminescence, 10 min; 0 = ATP-free wells, 1 = DMSO control | activation factor at 10 µM | 200,000 tested, under 10 active | AID 1027 | P08659;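 active = luciferase activation factor, scaled between plate controls, of at least 2 with compound at 10 µM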
#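 Material: Luciferase/luciferin reagent mix | Doses: Test compounds dosed from 2 mM stocks in 100% DMSO | Timing: 10 min incubation after luciferase reagent addition, room temperature | Measured by: Luminescence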
# Starred values were filed as active, the others as inactive; x = no result shown.
SMILES,FLuc inh counter,APP 5'UTR act,NF-kB neuron act,STAT1 act,FLuc act counter
CSc1ccccc1NC(=O)c1cc2ncc(Br)cn2n1,4,73,1.5,142*,1
Cn1c(SCc2ccccc2Cl)nc2ccccc21,29,114,1.1,141*,0.7
CC(C)OC(=O)CC(=O)CSc1nc2c(cc1C#N)CCCCC2,-3,58,4.3*,115,1
CC(=O)Nc1ccc2oc(-c3ccccc3)nc2c1,70*,126,7.6*,150*,0.3
O=C(NCCC1=CCCCC1)c1ccc(CN2CCOCC2)cc1,-8,102,2.6,134*,1.1
COc1cc(NC(=O)c2cccs2)c(C(=O)OCC(=O)NC(C)c2ccccc2)cc1OC (stereo not drawn),-5,5,0.74,100,1
Cc1ccc(C(=O)Nc2nc(C)c(C)s2)o1,40,132,4*,132*,0.6
CCNC(=O)O/N=C(\C)c1sc(-c2ccc(Cl)cc2)nc1C,12,160*,7.1*,144*,0.9
Cc1ccccc1OCCNC(=O)c1ccc2ccccc2n1,4,146*,1.4,141*,1
S=C(NC1CCCCC1)N1CCN(C2CCCCC2)CC1,0,-4,x,105,1
CCn1ncc(/C=N\NC(=O)COc2ccccc2)c1C,6,-3,1.1,92,0.9
Cc1ccccc1-n1c(SCC(=O)Nc2ccccc2)nc2nc3c(cc2c1=O)CCCC3,-10,-3,0.38,94,1.1
COC(=O)c1cc(NC(=O)/C=C/c2ccccc2)ccc1O,12,56,2,133*,0.9
COCCNc1nnc(SCC(=O)Nc2cc(-c3ccccc3)nn2-c2ccccc2)s1,-2,12,0.98,100,1
COc1ccc2cc(-c3cc(C(=O)O)c4ccccc4n3)ccc2c1,98*,84,6.3*,36,0
CCOc1ccc(-c2ccc(SC)nn2)cc1,96*,77,2,25,0
CCOc1ccc(C(=O)NC2=NCCS2)cc1,52*,92,2.7,139*,0.5
c1ccc(-c2nccc(-c3ccc4c(c3)OCO4)n2)cc1,3,47,2,134*,1
c1coc(-c2nnc(-c3ccc4c(c3)OCO4)o2)c1,38,88,2.6,133*,0.6
COc1cc(/C=C/c2ccc3cccc([N+](=O)[O-])c3n2)ccc1OCC(=O)O,58*,19,0.96,102,0.4
CCOc1ccc(-c2nnc(-c3ccco3)o2)cc1OCC,-1,15,1.8,125,1
CCNC(=O)CON=C1c2ccccc2-c2ccccc21,1,-7,1.1,102,1
Nc1nc2nccc(-c3ccc(Cl)cc3)n2n1,51*,-1,1.6,121,0.5
COc1ccc(C(=O)NC(=S)Nc2cc(C)ccn2)cc1[N+](=O)[O-],3,53,1.5,97,1
COc1cccc(-n2c(C)n[nH]c2=O)c1,-5,8,0.92,97,1
SMILES,FLuc inh counter,APP 5'UTR act,NF-kB neuron act,STAT1 act,FLuc act counter
CCOc1ccc2c(c1)[N+](C)(C)C(C)(C)C=C2C,-4,-21,0.84,95,1
O=C(Nc1ccccc1-c1nc2ccccc2s1)c1ccco1,-5,13,1.3,100,1
O=[N+]([O-])c1ccccc1S(=O)(=O)NCCC1=CCCCC1,-4,1,0.93,97,1
c1ccc(CSc2nnnn2-c2ccccc2)cc1,-1,6,1.3,97,1
Nc1nc2ccc(O)cc2s1,0,8,1.8,96,1
COc1ccc(C(=O)NCCC2=CCCCC2)cc1,50*,154*,3.4*,138*,0.5
CC(C)C(=O)Nc1cccc(C(=O)Nc2ccccc2C(=O)O)c1,61*,-5,1.1,87,0.4
CCn1c(C)nc2cc(C(=O)N/N=C/c3ccc(O)cc3)ccc21,13,-1,1.1,100,0.9
C[N+]1(CC2COC3(CCCCC3)O2)CCCC1 (stereo not drawn),-2,10,1.1,97,1
Cc1ccccc1Nc1c(-c2ccc(N3CCOCC3)cc2)nc2ncccn12,59*,58,1.2,105,0.4
CCN(Cc1ccccc1)c1ccc(/C=N/NC(=O)c2cccc(S(=O)(=O)N3CCOCC3)c2)cc1,-6,-13,1.1,86,1.1
CC(=O)Nc1cc2c(ccc3ccccc32)oc1=O,-3,4,1.5,121,1
Cc1nc(SCc2ccccc2)nc2c1CCC2,-1,115,2.5,148*,1
